In brackets after ≈: the same amount, converted by molar mass.

For series [1], the target named is T1, Adenosine receptor A2b (Rattus norvegicus) (UniProt P29276).
T1 sequence (whole entry): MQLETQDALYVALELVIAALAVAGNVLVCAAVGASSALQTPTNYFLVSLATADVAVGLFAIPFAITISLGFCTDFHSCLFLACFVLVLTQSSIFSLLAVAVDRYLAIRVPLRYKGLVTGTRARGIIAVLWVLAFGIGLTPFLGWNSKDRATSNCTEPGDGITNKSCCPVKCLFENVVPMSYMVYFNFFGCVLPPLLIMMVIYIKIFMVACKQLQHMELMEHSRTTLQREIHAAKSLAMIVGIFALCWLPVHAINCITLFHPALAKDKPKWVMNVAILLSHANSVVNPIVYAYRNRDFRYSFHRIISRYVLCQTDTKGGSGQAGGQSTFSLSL
Description: Antagonistic binding affinity for rat Adenosine A2B receptor.

The target in series [2] is T2, Adenosine receptor A3 (Rattus norvegicus) (UniProt P28647).
T2 sequence (whole entry): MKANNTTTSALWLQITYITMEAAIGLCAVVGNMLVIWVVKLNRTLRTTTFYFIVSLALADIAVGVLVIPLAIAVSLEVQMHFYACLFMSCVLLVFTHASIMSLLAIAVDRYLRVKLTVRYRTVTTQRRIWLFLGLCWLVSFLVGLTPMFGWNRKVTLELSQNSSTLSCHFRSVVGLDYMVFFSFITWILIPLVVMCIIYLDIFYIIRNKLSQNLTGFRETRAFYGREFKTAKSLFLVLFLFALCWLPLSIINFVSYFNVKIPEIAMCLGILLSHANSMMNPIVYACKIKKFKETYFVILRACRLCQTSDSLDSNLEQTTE
Description: Percent inhibition of binding to rat Adenosine A3 receptor at 10 uM.

Series [3] deals with Adenosine receptor A2a (Rattus norvegicus) (UniProt P30543). Description: Antagonism of NECA-stimulated adenylate cyclase at Adenosine A2A receptor in rat PC12 cell membranes.
Sequence of Adenosine receptor A2a (Rattus norvegicus) (P30543 whole entry): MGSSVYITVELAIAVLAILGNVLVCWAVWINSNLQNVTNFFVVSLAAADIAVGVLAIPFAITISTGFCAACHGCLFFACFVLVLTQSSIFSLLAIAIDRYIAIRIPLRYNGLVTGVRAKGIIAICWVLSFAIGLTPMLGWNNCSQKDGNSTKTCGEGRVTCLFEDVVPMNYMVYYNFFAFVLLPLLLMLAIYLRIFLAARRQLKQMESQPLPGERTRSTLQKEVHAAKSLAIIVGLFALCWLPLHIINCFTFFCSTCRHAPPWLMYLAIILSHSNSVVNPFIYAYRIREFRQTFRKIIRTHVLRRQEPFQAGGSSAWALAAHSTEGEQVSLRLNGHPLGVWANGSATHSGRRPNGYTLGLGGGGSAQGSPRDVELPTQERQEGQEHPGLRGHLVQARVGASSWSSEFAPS
In a further series the target is Adenosine receptor A2a (Rattus norvegicus, UniProt P30543). Description: Radioligand binding assay for [3H]NECA affinity towards adenosine A2A receptor of rat striatum. It is filed as tissue-based. A digest of the protocol: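 Rat striatal membranes incubated with [3H]NECA. 50 nM N6-cyclopentyladenosine present to block A1 sites. Nonspecific binding defined with 5 mM theophylline. Five to six test concentrations, each in triplicate, in at least two separate experiments. Ki derived from inhibition of binding.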
Sequence of Adenosine receptor A2a (P30543 whole entry): as above

For series [4], the target named is Adenosine receptors; A1 & A2 (Rattus norvegicus) (UniProt P29276+P25099+P30543). Kind of series: Selectivity ratio between A1 and A2-receptors estimated as A2/A1. It is filed as protein assay.
Sequence of Adenosine receptors; A1 & A2 (Rattus norvegicus) (P30543 whole entry, looked up, one chain of several): as the sequence (P30543 whole entry) above
In a further series the target is T3, Adenosine receptor A1 (Rattus norvegicus, UniProt P25099).
T3 sequence (P25099 whole entry): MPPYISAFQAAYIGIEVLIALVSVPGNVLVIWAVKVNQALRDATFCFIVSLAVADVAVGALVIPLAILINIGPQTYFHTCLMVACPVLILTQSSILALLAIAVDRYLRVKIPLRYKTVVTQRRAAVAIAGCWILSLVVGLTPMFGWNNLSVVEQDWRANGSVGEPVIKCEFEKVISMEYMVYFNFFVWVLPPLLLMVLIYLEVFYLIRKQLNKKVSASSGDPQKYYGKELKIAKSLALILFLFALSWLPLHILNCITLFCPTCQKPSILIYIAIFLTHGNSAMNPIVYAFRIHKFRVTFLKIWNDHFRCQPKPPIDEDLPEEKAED
Kind of series: Radioligand binding assay for [3H]-PIA affinity towards Adenosine A1 receptor of rat cerebral cortical membrane. A digest of the protocol: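 Rat cerebral cortical membranes incubated with [3H]-(R)-PIA. Nonspecific binding defined with 10 μM 2-chloroadenosine. Five to six test concentrations, each in triplicate, in at least three separate experiments. Ki calculated from inhibition of binding.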

Series [5] in a line: Solubility in 50 mM TRIS-HCl buffer containing 1% DMSO, pH 7.4. It is filed as physicochemical. To be noted: read-out: S. A digest of the protocol:
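Bruns–Fergus biochemical method. 10 mM DMSO stock diluted 1:100 into 50 mM Tris-HCl pH 7.4, shaken overnight at room temperature, centrifuged and filtered through cotton. Serial dilutions of the saturated supernatant tested in an A1 [3H]CHA binding assay (KD 1 nM).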

A short description of series [6]: Solubility in 50 mM TRIS-HCl buffer containing 2.5% DMSO, pH 7.4. It is filed as physicochemical. To be noted: read-out: S. The method, boiled down:
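A 10 mM DMSO stock was diluted 1:40 into 50 mM TRIS-HCl, pH 7.4 (2.5% DMSO), then shaken overnight at room temperature to equilibrium. After centrifugation, the supernatant was filtered and serially diluted. Dilutions were tested in an A1 binding assay with [3H]CHA (KD 1 nM).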

Series [7] in a line: Partition coefficient (logP). It is filed as physicochemical. To be noted: octanol/water.

Turning to `Oc1ncnc2c1c1ccccc1n2-c1ccccc1`, the Kb turned out to be 3.4 µM in series [1] and 2.5 µM in series [3]. For the same molecule, the inhibition in [2] was < 20%.

For `Cc1c(C)n([C@@H](C)c2ccccc2)c2nc(-c3cccc(Cl)c3)nc(N)c12`, the Ki at Adenosine receptor A2a was > 30 µM; on Adenosine receptor A1, 0.485 µM. For the same molecule, the Selectivity ratio in series [4] is > 62.

With `Cc1ccc([C@@H](C)n2c3ccccc3c3c(N)nc(-c4ccccc4)nc32)cc1`, the inhibition constant Ki on Adenosine receptor A2a was 21.4 µM; at Adenosine receptor A1, 0.014 µM. In [4], the Selectivity ratio was 1530.

`Cc1c(C)n([C@H](C)c2ccccc2)c2nc(-c3ccc(Cl)cc3)nc(O)c12`: the Ki at Adenosine receptor A2a and on Adenosine receptor A1 was > 30 µM in each case.

On to `Cc1c(C)n([C@H](C)c2ccccc2)c2nc(-c3ccccc3)nc(O)c12`, for which the inhibition constant (Ki) is > 30 µM on Adenosine receptor A2a and 2.98 µM on Adenosine receptor A1. Besides, the Selectivity in series [4] is > 10.

As to `Cc1c(C)n([C@@H](C)c2ccccc2)c2nc(-c3ccc(Cl)c(Cl)c3)nc(N)c12`, the Selectivity ratio in [4] is > 17. On Adenosine receptor A1, this molecule registered a Ki of 1.8 µM.

For `Cc1c(C)n([C@@H](C)c2ccccc2)c2nc(-c3ccc(Cl)cc3)[nH]c(=O)c12`, the Ki at Adenosine receptor A2a and at Adenosine receptor A1 was > 30 µM throughout.

In the case of `O=C1Nc2nc[nH]c(=O)c2C12CCCC2`, the Ki on Adenosine receptor A2a was determined as 346 µM; at Adenosine receptor A1, 127 µM.

On to `Cc1c(C)n([C@@H](C)c2ccccc2)c2nc(-c3ccccc3)nc(N)c12`, for which the solubility in series [5] amounted to 0.26 µM (≈ 0.089 µg/mL). For the same molecule, the figures for the Ki at Adenosine receptor A2a and at Adenosine receptor A1 were 3.71 µM and 0.0047 µM, respectively. Further, the Selectivity ratio in [4] was 789.

As to `C[C@@H](c1ccccc1)n1c2ccccc2c2c(N)nc(-c3ccccc3)nc21`, the values for the Ki at Adenosine receptor A2a and at Adenosine receptor A1 were > 30 µM and 0.064 µM, respectively.

`Cc1c(C)n([C@H](C)c2ccccc2)c2nc(-c3ccc(Cl)c(Cl)c3)nc(N)c12`: the Ki on Adenosine receptor A2a is > 30 µM; at Adenosine receptor A1, 0.33 µM. Further, the Selectivity ratio in series [4] is > 91.

For the molecule `Cc1c(C)n([C@@H](C)c2ccccc2)c2nc(-c3ccccc3)[nH]c(=O)c12`, the inhibitory constant (Ki) at Adenosine receptor A2a and at Adenosine receptor A1 was > 30 µM each time.

On to `Cc1c(C)n([C@H](C)c2ccccc2)c2nc(-c3ccc(Cl)cc3)nc(N)c12`, for which the solubility in series [5] was determined as 2.2 µM (≈ 0.829 µg/mL); in series [6] it was 7.2 µM (≈ 2.71 µg/mL). Further, the Ki at Adenosine receptor A2a was > 30 µM; at Adenosine receptor A1, 0.05 µM. In series [4], the Selectivity ratio is > 600.

As to `COc1cccc(-c2nc(N)c3c(C)c(C)n([C@H](C)c4ccccc4)c3n2)c1`, the results for the Ki at Adenosine receptor A2a and on Adenosine receptor A1 were > 10 µM and 0.083 µM, respectively. Besides, in [4], the Selectivity ratio was > 120.

Consider `Cc1nc2nc(-c3ccccc3)[nH]c(N[C@H](C)c3ccccc3)c-2c1C`, for which the values for the solubility in series [5] and in series [6] were 1.5 µM (≈ 0.514 µg/mL) and 5.9 µM (≈ 2.02 µg/mL), respectively. The values for the inhibition constant Ki on Adenosine receptor A2a and on Adenosine receptor A1 were > 30 µM and 0.0067 µM, respectively. For the same molecule, in series [4], the Selectivity was > 4480. Moreover, the logP in [7] is 3.5.

For `COc1ccc(-c2nc(N)c3c(C)c(C)n([C@H](C)c4ccccc4)c3n2)cc1`, the Ki at Adenosine receptor A2a is > 10 µM; on Adenosine receptor A1, 0.101 µM. In addition, in series [4], the Selectivity ratio was > 99.

Turning to `C[C@H](c1ccccc1)N1C(=O)C2(CCCC2)c2c(O)nc(-c3ccccc3)nc21`, the Ki on Adenosine receptor A2a and on Adenosine receptor A1 was > 30 µM in each case.

With `Cc1nc2nc(-c3ccccc3)[nH]c(N[C@@H](C)c3ccccc3)c-2c1C`, the Selectivity in series [4] is > 47.

For `Cc1[nH]c2nc(-c3ccccc3)nc(N[C@@H](C)c3ccccc3)c2c1C`, the Ki on Adenosine receptor A2a was > 30 µM; on Adenosine receptor A1, 0.64 µM.

For `C[C@H](c1ccccc1)n1c2ccccc2c2c(O)nc(-c3ccccc3)nc21`, the Ki at Adenosine receptor A2a and on Adenosine receptor A1 was > 30 µM each time.

For `Cc1c(C)n([C@H](C)c2ccccc2)c2nc(-c3ccccc3)nc(N)c12`, the values for the Ki at Adenosine receptor A2a and on Adenosine receptor A1 were 81 µM and 0.165 µM, respectively. Moreover, the Selectivity ratio in series [4] was 490.

Take `O=C1Nc2ncnc(O)c2C12CCCC2`: the Selectivity in [4] is 2.7.

In the case of `C[C@@H](c1ccccc1)n1c2ccccc2c2c(O)nc(-c3ccccc3)nc21`, the Ki on Adenosine receptor A2a and on Adenosine receptor A1 was > 30 µM each time.

Consider `O=C1N(c2ccccc2)c2ncnc(O)c2C12CCCC2`, for which the Selectivity in series [4] was 13.

With `C[C@@H](Cc1ccccc1)n1c2ccccc2c2c(N)nc(-c3ccccc3)nc21`, the inhibition constant Ki on Adenosine receptor A2a was > 30 µM; on Adenosine receptor A1, 0.32 µM. The Selectivity ratio in [4] is > 94.

Regarding `Cc1c(C)n([C@@H](C)c2ccccc2)c2nc(-c3ccccc3Cl)nc(N)c12`, the figures for the Ki at Adenosine receptor A2a and at Adenosine receptor A1 were > 30 µM and 0.273 µM, respectively. Further, the Selectivity ratio in [4] was > 110.

For `O=C1N(c2ccccc2)c2nc[nH]c(=O)c2C12CCCC2`, the values for the Ki on Adenosine receptor A2a and at Adenosine receptor A1 were 17.2 µM and 1.3 µM, respectively.

For the molecule `Cc1ccc([C@H](C)n2c3ccccc3c3c(N)nc(-c4ccccc4)nc32)cc1`, the figures for the Ki on Adenosine receptor A2a and on Adenosine receptor A1 were > 30 µM and 0.297 µM, respectively. Further, the Selectivity ratio in series [4] is > 101.

With `Cc1c(C)n([C@@H](C)c2ccccc2)c2nc(-c3ccc(Cl)cc3)nc(N)c12`, the inhibitory constant (Ki) at Adenosine receptor A2a was > 30 µM; at Adenosine receptor A1, 0.878 µM. Further, the Selectivity ratio in series [4] was > 34.

Take `CC(c1ccccc1)n1c2ccccc2c2c(N)ncnc21` (configuration not stated): the inhibition constant Ki at Adenosine receptor A2a amounted to 27.7 µM; on Adenosine receptor A1, 1.13 µM. For the same molecule, in series [4], the Selectivity ratio was 25.

As for `C[C@H](c1ccccc1)n1c2ccccc2c2c(N)nc(-c3ccccc3)nc21`, the solubility in [5] came out at 0.48 µM (≈ 0.175 µg/mL); in series [6], 1.5 µM (≈ 0.547 µg/mL). The figures for the inhibition constant Ki at Adenosine receptor A2a and at Adenosine receptor A1 were 6.2 µM and 0.0026 µM, respectively.

Consider `Cc1c(C)n([C@H](C)c2ccccc2)c2nc(-c3cccc(Cl)c3)nc(N)c12`, for which the solubility in series [5] amounted to 2.8 µM (≈ 1.06 µg/mL). Also, the Ki on Adenosine receptor A2a amounted to 16.3 µM; on Adenosine receptor A1 it was 0.0076 µM. In addition, the Selectivity ratio in series [4] is 2140.

On to `CC(c1ccccc1)N1C(=O)C2(CCCC2)c2c(O)ncnc21` (configuration not stated), for which the inhibitory constant (Ki) at Adenosine receptor A2a stood at 88.4 µM. Moreover, the Selectivity in series [4] is 26.

On to `Cc1c(C)n([C@H](C)c2ccccc2)c2ncnc(N[C@H](C)c3ccccc3)c12`, for which the inhibitory constant (Ki) at Adenosine receptor A2a is > 30 µM.

Take `Nc1nc(-c2ccccc2)nc2c1c1ccccc1n2-c1ccccc1`: the inhibition constant (Ki) was found to be 8.3 µM on Adenosine receptor A2a and 0.022 µM at Adenosine receptor A1. In addition, in series [4], the Selectivity is 377.

Regarding `Cc1c(C)n([C@@H](C)c2ccccc2)c2ncnc(N[C@@H](C)c3ccccc3)c12`, the Ki on Adenosine receptor A2a is > 30 µM.

Take `Cc1c(C)n([C@H](C)c2ccccc2)c2nc(-c3ccccc3Cl)nc(N)c12`: the Ki at Adenosine receptor A2a was found to be 5.2 µM; at Adenosine receptor A1 it was 0.0096 µM. Besides, the Selectivity ratio in [4] was 537.

What is called Kb is the equilibrium dissociation constant of an antagonist, usually derived from a functional assay. Low readings indicate higher antagonist affinity, high ones lower antagonist affinity. What is called inhibition is the relative decrease from the control value, in per cent. The low end stands for a weak effect, the high end for a strong effect. By Ki is commonly meant the equilibrium dissociation constant of an inhibitor or competing ligand from its target. As a reminder, the logP is the decadic logarithm of the partition coefficient of the neutral form, usually between octanol and water. A high value points to higher lipophilicity.

The record behind these values is ChEMBL document CHEMBL1129727, “Chiral pyrrolo[2,3-d]pyrimidine and pyrimido[4,5-b]indole derivatives: structure-activity relationships of potent, highly stereoselective A1-adenosine receptor antagonists” (J Med Chem, 1996).
